Assay results taken from ChEMBL document CHEMBL1123589, “Phenylpiperazine-based radiopharmaceuticals for brain imaging. 3. Synthesis and evaluation of radioiodinated 1-alkyl-4-phenylpiperazines” (J Med Chem, 1987).

Tests used:
Details in all cases: in vivo
Rattus norvegicus [1] = assay: The biodistribution of the [125I]-labeled compound in rats after intravenous injection was evaluated in adrenal at 0.25 hrs; value ranges from 0.97-1.66 (ID.kg/g); assay type: ADME, organism-based
Summary of the method: (§1)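 Male Sprague-Dawley rats (250–300 g) under ether anesthesia received 10–15 μCi of NCA radioiodinated (125I) tracer iv in 0.1 mL saline. Groups of 3 were killed at 0.25, 1 and 4 h. Blood and tissues were excised, weighed and counted in a γ-well scintillation counter. Values are % injected dose × body mass (kg) per g tissue, given as mean with range.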

Rattus norvegicus [2] = assay: The biodistribution of the [125I]-labeled compound in rats after intravenous injection was evaluated in adrenal at 1.00 hrs; value ranges from 0.61-1.12 (ID.kg/g); assay type: ADME, organism-based; summary of the method: as §1
Rattus norvegicus [3] = assay: The biodistribution of the [125I]-labeled compound in rats after intravenous injection was evaluated in adrenal at 4.00 hrs; value ranges from 0.39-0.45 (ID.kg/g); assay type: ADME, organism-based; summary of the method: as §1
Rattus norvegicus [4] = assay: The biodistribution of the [125I]-labeled compound in rats after intravenous injection was evaluated in blood at 0.25 hrs (ID.kg/g); assay type: ADME, organism-based
Summary of the method: (§2)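 Male Sprague-Dawley rats (250–300 g) under ether anesthesia were given an iv injection of no-carrier-added 125I-labelled agent (10–15 μCi in 0.1 mL saline). The agent was iodinated with chloramine-T in acetate buffer and purified by C-18 HPLC. Groups of N = 3 were killed at 0.25, 1 and 4 h. Blood and tissues were weighed and γ-counted. Values are % ID·kg/g, mean (range).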

Rattus norvegicus [5] = assay: The biodistribution of the [125I]-labeled compound in rats after intravenous injection was evaluated in blood at 1.00 hrs (ID.kg/g); assay type: ADME, organism-based; summary of the method: as §2
Rattus norvegicus [6] = assay: The biodistribution of the [125I]-labeled compound in rats after intravenous injection was evaluated in blood at 4.00 hrs (ID.kg/g); assay type: ADME, organism-based; summary of the method: as §2
Rattus norvegicus [7] = assay: The biodistribution of the [125I]-labeled compound in rats after intravenous injection was evaluated in thyroid at 1.00 hrs; value ranges from 2.47-2.81 (ID.kg/g); assay type: ADME, organism-based, Thyroid gland
Rattus norvegicus [8] = assay: The biodistribution of the [125I]-labeled compound in rats after intravenous injection was evaluated in brain at 0.25 hrs; value ranges from 0.25-0.30 (ID.kg/g); assay type: ADME, organism-based; summary of the method: as §1
Rattus norvegicus [9] = assay: The biodistribution of the [125I]-labeled compound in rats after intravenous injection was evaluated in heart at 0.25 hrs; value ranges from 0.23-0.28 (ID.kg/g); assay type: ADME, organism-based; summary of the method: as §1
Rattus norvegicus [10] = assay: The biodistribution of the [125I]-labeled compound in rats after intravenous injection was evaluated in heart at 1.00 hrs; value ranges from 0.16-0.21 (ID.kg/g); assay type: ADME, organism-based; summary of the method: as §1
Rattus norvegicus [11] = assay: The biodistribution of the [125I]-labeled compound in rats after intravenous injection was evaluated in heart at 4.00 hrs (ID.kg/g); assay type: ADME, organism-based; summary of the method: as §1
Rattus norvegicus [12] = assay: The biodistribution of the [125I]-labeled compound in rats after intravenous injection was evaluated in lung at 4.00 hrs; value ranges from 0.35-0.36 (ID.kg/g); assay type: ADME, organism-based; summary of the method: as §1
Rattus norvegicus [13] = assay: The biodistribution of the [125I]-labeled compound in rats after intravenous injection was evaluated in muscle at 0.25 hrs (ID.kg/g); assay type: ADME, organism-based, Muscle tissue
Summary of the method: (§3)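 Male Sprague-Dawley rats (250–300 g) under ether anesthesia given iv 0.1 mL saline containing 10–15 μCi of NCA ¹²⁵I-labeled agent (chloramine-T iodination, HPLC-purified). Groups of 3 killed at 0.25, 1 and 4 h. Blood and tissues excised, weighed and γ-counted. Values are mean (range) of % injected dose × body mass (kg) per gram of tissue.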

Rattus norvegicus [14] = assay: The biodistribution of the [125I]-labeled compound in rats after intravenous injection was evaluated in muscle at 4.00 hrs (ID.kg/g); assay type: ADME, organism-based, Muscle tissue; summary of the method: as §3
Rattus norvegicus [15] = assay: The biodistribution of the [125I]-labeled compound in rats after intravenous injection was evaluated in thyroid at 4.00 hrs; value ranges from 2.51-3.60 (ID.kg/g); assay type: ADME, organism-based, Thyroid gland
Rattus norvegicus [16] = assay: The biodistribution of the [125I]-labeled compound in rats after intravenous injection was evaluated in brain at 4.00 hrs; value ranges from 0.11-0.13 (ID.kg/g); assay type: ADME, organism-based; summary of the method: as §1
Rattus norvegicus [17] = assay: The biodistribution of the [125I]-labeled compound in rats after intravenous injection was evaluated in thyroid at 0.25 hrs; value ranges from 2.05-2.47 (ID.kg/g); assay type: ADME, organism-based, Thyroid gland
Rattus norvegicus [18] = assay: The biodistribution of the [125I]-labeled compound in rats after intravenous injection was evaluated in fat at 0.25 hr (ID. kg/g); assay type: ADME, organism-based, Adipose tissue; summary of the method: as §2
Rattus norvegicus [19] = assay: The biodistribution of the [125I]-labeled compound in rats after intravenous injection was evaluated in fat at 1.00 hrs (ID.kg/g); assay type: ADME, organism-based, Adipose tissue; summary of the method: as §2
Rattus norvegicus [20] = assay: The biodistribution of the [125I]-labeled compound in rats after intravenous injection was evaluated in brain at 1.00 hrs; value ranges from 0.21-0.27 (ID.kg/g); assay type: ADME, organism-based; summary of the method: as §1
Rattus norvegicus [21] = assay: The biodistribution of the [125I]-labeled compound in rats after intravenous injection was evaluated in fat at 4.00 hrs (ID.kg/g); assay type: ADME, organism-based, Adipose tissue; summary of the method: as §2
Rattus norvegicus [22] = assay: The biodistribution of the [125I]-labeled compound in rats after intravenous injection was evaluated in kidney at 4.00 hrs; value ranges from 0.23-0.24 (ID.kg/g); assay type: ADME, organism-based; summary of the method: as §1
Rattus norvegicus [23] = assay: The biodistribution of the [125I]-labeled compound in rats after intravenous injection was evaluated in liver at 4.00 hrs; value ranges from 0.19-0.22 (ID.kg/g); assay type: ADME, organism-based; summary of the method: as §1
Rattus norvegicus [24] = assay: The biodistribution of the [125I]-labeled compound in rats after intravenous injection was evaluated in lung at 0.25 hrs; value ranges from 1.14-1.30 (ID.kg/g); assay type: ADME, organism-based; summary of the method: as §1
Rattus norvegicus [25] = assay: The biodistribution of the [125I]-labeled compound in rats after intravenous injection was evaluated in lung at 1.00 hrs; value ranges from 0.86-0.96 (ID.kg/g); assay type: ADME, organism-based; summary of the method: as §1
Rattus norvegicus [26] = assay: The biodistribution of the [125I]-labeled compound in rats after intravenous injection was evaluated in liver at 1.00 hrs; value ranges from 0.30-0.36 (ID.kg/g); assay type: ADME, organism-based; summary of the method: as §1
Rattus norvegicus [27] = assay: The biodistribution of the [125I]-labeled compound in rats after intravenous injection was evaluated in kidney at 0.25 hr; value ranges from 0.49-0.61 (ID.kg/g); assay type: ADME, organism-based; summary of the method: as §1
Rattus norvegicus [28] = assay: The biodistribution of the [125I]-labeled compound in rats after intravenous injection was evaluated in kidney at 1.00 hrs; value ranges from 0.43-0.47 (ID.kg/g); assay type: ADME, organism-based; summary of the method: as §1
Rattus norvegicus [29] = assay: The biodistribution of the [125I]-labeled compound in rats after intravenous injection was evaluated in liver at 0.25 hr; value ranges from 0.32-0.39 (ID.kg/g); assay type: ADME, organism-based; summary of the method: as §1
Rattus norvegicus [30] = assay: The biodistribution of the [125I]-labeled compound in rats after intravenous injection was evaluated in muscle at 1.00 hrs (ID.kg/g); assay type: ADME, organism-based, Muscle tissue; summary of the method: as §3

Biodistribution (Rattus norvegicus [1]): 1.66%
Biodistribution (Rattus norvegicus [2]): 1.12%
Biodistribution (Rattus norvegicus [3]): 0.45%
Biodistribution (Rattus norvegicus [4]): 0.01 % ID·kg/g
Biodistribution (Rattus norvegicus [5]): 0.01 % ID·kg/g
Biodistribution (Rattus norvegicus [6]): 0.01 % ID·kg/g
Biodistribution (Rattus norvegicus [7]): 2.81%
Biodistribution (Rattus norvegicus [8]): 0.3%
Biodistribution (Rattus norvegicus [9]): 0.28%
Biodistribution (Rattus norvegicus [10]): 0.21%
Biodistribution (Rattus norvegicus [11]): 0.08%
Biodistribution (Rattus norvegicus [12]): 0.36%
Biodistribution (Rattus norvegicus [13]): 0.03 % ID·kg/g
Biodistribution (Rattus norvegicus [14]): 0.01 %ID·kg/g
Biodistribution (Rattus norvegicus [15]): 3.6%
Biodistribution (Rattus norvegicus [16]): 0.13%
Biodistribution (Rattus norvegicus [17]): 2.47%
Biodistribution (Rattus norvegicus [18]): 0.01 % ID·kg/g
Biodistribution (Rattus norvegicus [19]): 0.01 % ID·kg/g
Biodistribution (Rattus norvegicus [20]): 0.27%
Biodistribution (Rattus norvegicus [21]): 0.01%
Biodistribution (Rattus norvegicus [22]): 0.24%
Biodistribution (Rattus norvegicus [23]): 0.22%
Biodistribution (Rattus norvegicus [24]): 1.3%
Biodistribution (Rattus norvegicus [25]): 0.96%
Biodistribution (Rattus norvegicus [26]): 0.36%
Biodistribution (Rattus norvegicus [27]): 0.61%
Biodistribution (Rattus norvegicus [28]): 0.47%
Biodistribution (Rattus norvegicus [29]): 0.39%
Biodistribution (Rattus norvegicus [30]): 0.03 %ID·kg/g
Compound: Ic1ccc(N2CCN(C3CCCCC3)CC2)cc1
